Measured values taken from ChEMBL document CHEMBL4428050, “Design, Synthesis, and Biological Evaluation of Substituted Pyrimidines as Potential Phosphatidylinositol 3-Kinase (PI3K) Inhibitors” (J Med Chem, 2016).

Tests used:
[1] = Inhibition of PI3K p110alpha/p85 (unknown origin) using PIP2/ATP as substrate after 1 hr by kinase glo luminescent assay; set-up: species or system Homo sapiens
Procedure, shortened: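 PI3K p110α activity read by Kinase-Glo Plus luminescence. IC50 is the mean of triplicate measurements.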

[2] = system: K562; test: Antiproliferative activity against human K562 cells after 72 hrs by CCK8 assay; format: functional, cell-based
[3] = system: A549; test: Antiproliferative activity against human A549 cells after 72 hrs by CCK8 assay; format: functional, cell-based
[4] = system: U-937; test: Antiproliferative activity against human U937 cells after 72 hrs by CCK8 assay; format: functional, cell-based
[5] = system: DU-145; test: Antiproliferative activity against human DU145 cells after 72 hrs by CCK8 assay; format: functional, cell-based
[6] = system: BGC-823; test: Antiproliferative activity against human BGC823 cells after 72 hrs by CCK8 assay; format: functional, cell-based
[7] = system: MCF7; test: Antiproliferative activity against human MCF7 cells after 72 hrs by CCK8 assay; format: functional, cell-based
[8] = system: HeLa; test: Antiproliferative activity against human HeLa cells after 72 hrs by CCK8 assay; format: functional, cell-based
[9] = system: SK-BR-3; test: Antiproliferative activity against human SK-BR-3 cells after 72 hrs by CCK8 assay; format: functional, cell-based; settings: SK-BR-3, 72 h
[10] = system: MOLT-4; test: Antiproliferative activity against human MOLT4 cells after 72 hrs by CCK8 assay; format: functional, cell-based
[11] = system: PANC-1; test: Antiproliferative activity against human PANC1 cells after 72 hrs by CCK8 assay; format: functional, cell-based; settings: Homo sapiens, PANC-1, 72 h
[12] = system: NCI-N87; test: Antiproliferative activity against human NCI-N87 cells after 72 hrs by CCK8 assay; format: functional, cell-based
[13] = system: Huh-7; test: Antiproliferative activity against human HuH7 cells after 72 hrs by CCK8 assay; format: functional, cell-based; settings: Huh-7, 72 h
[14] = system: Bel-7402; test: Antiproliferative activity against human Bel7402 cells after 72 hrs by CCK8 assay; format: functional, cell-based; settings: Bel-7402, 72 h
[15] = system: A-431; test: Antiproliferative activity against human A431 cells after 72 hrs by CCK8 assay; format: functional, cell-based; settings: Homo sapiens, A-431, 72 h
[16] = system: HT-1080; test: Antiproliferative activity against human HT1080 cells after 72 hrs by CCK8 assay; format: functional, cell-based; settings: HT-1080, 72 h
[17] = system: SGC-7901; test: Antiproliferative activity against human SGC7901 cells after 72 hrs by CCK8 assay; format: functional, cell-based; settings: SGC-7901, 72 h

Structure (SMILES)	IC50 [1] [nM]	IC50 ([2]; Homo sapiens, K562, 72 h) [nM]	IC50 ([3]; Homo sapiens, A549, 72 h) [nM]	IC50 ([4]; Homo sapiens, U-937, 72 h) [nM]	IC50 ([5]; Homo sapiens, DU-145, 72 h) [nM]	IC50 ([6]; Homo sapiens, BGC-823, 72 h) [nM]	IC50 ([7]; Homo sapiens, MCF7, 72 h) [nM]	IC50 ([8]; Homo sapiens, HeLa, 72 h) [nM]	IC50 ([10]; Homo sapiens, MOLT-4, 72 h) [nM]	further results
C[C@@H]1CN(c2nc(-c3cnc(N)cc3C(F)(F)F)nc(N3C[C@H]4C[C@@H]3CO4)n2)C[C@H](C)O1	9530	–	–	–	–	–	–	–	–	–
Nc1cc(C(F)(F)F)c(-c2cc(N3CCOCC3)nc(Nc3ccc(N4CCOCC4)cc3)n2)cn1	26	8810	7790	3480	> 10000	8360	9410	6910	1770	IC50 [9]: 2670 nM
Nc1cc(C(F)(F)F)c(-c2cc(N3CCOCC3)nc(NCCN3CCOCC3)n2)cn1	568	–	–	–	–	–	–	–	–	–
Nc1cc(C(F)(F)F)c(-c2cc(N3CCOCC3)nc(N3C[C@H]4OCCO[C@@H]4C3)n2)cn1	61	6340	6400	3380	15000	6590	7470	7530	1960	IC50 [9]: 3470 nM
Nc1ncc(-c2cc(N3CCOCC3)nc(N3C[C@H]4OCCO[C@@H]4C3)n2)cn1 (racemic)	128	–	–	–	–	–	–	–	–	–
Nc1cc(C(F)(F)F)c(-c2cc(N3CCOCC3)nc(N3C[C@H]4C[C@@H]3CO4)n2)cn1	60	2400	3050	720	2380	2440	2540	1760	1140	IC50 [11]: 2780 nM; IC50 ([12]; Homo sapiens, NCI-N87, 72 h): 1410 nM; IC50 [13]: 2930 nM; IC50 [14]: 2790 nM; IC50 [15]: 1790 nM; IC50 [16]: 2720 nM; IC50 [17]: 2300 nM
Nc1cc(C(F)(F)F)c(-c2ccc3c(N4CCOCC4)nc(N4CCOCC4)nc3c2)cn1	> 10000	–	–	–	–	–	–	–	–	–
C[C@@H]1CN(c2nc(-c3cnc(N)cc3C(F)(F)F)nc(N3C[C@@H]4OCCO[C@@H]4C3)n2)C[C@H](C)O1	> 10000	–	–	–	–	–	–	–	–	–
C[C@@H]1CN(c2nc(-c3cnc(N)cc3C(F)(F)F)cc(N3CCOCC3)n2)C[C@H](C)O1	91	2680	1890	570	1410	1410	1410	1810	420	IC50 [11]: 1380 nM; IC50 ([12]; Homo sapiens, NCI-N87, 72 h): 520 nM; IC50 [13]: 1210 nM; IC50 [14]: 1640 nM; IC50 [15]: 2290 nM; IC50 [16]: 1980 nM; IC50 [17]: 1240 nM
CS(=O)(=O)N1CCN(c2nc(-c3cnc(N)cc3C(F)(F)F)cc(N3CCOCC3)n2)CC1	23	3640	2950	1990	6560	3640	4390	4040	1110	IC50 [9]: 1590 nM
Nc1cc(C(F)(F)F)c(-c2cc(N3CCOCC3)nc(N3C[C@@H]4OCCO[C@H]4C3)n2)cn1	35	–	–	–	–	–	–	–	–	IC50 ([2]; k562): 2560 nM; IC50 ([3]; a549): 2490 nM; IC50 ([4]; u-937): 1510 nM; IC50 ([5]; du-145): 4860 nM; IC50 ([6]; bgc-823): 2790 nM; IC50 ([7]; mcf7): 3820 nM; IC50 ([8]; hela): 2450 nM; IC50 [9]: 1600 nM; IC50 ([10]; molt-4): 970 nM
C[C@@H]1CN(c2cc(-c3cnc(N)cc3C(F)(F)F)nc(N3C[C@@H](C)O[C@@H](C)C3)n2)C[C@H](C)O1	> 10000	–	–	–	–	–	–	–	–	–
Nc1cc(C(F)(F)F)c(-c2cc(N3CCOCC3)nc(N3C[C@@H]4OCCO[C@@H]4C3)n2)cn1	117	1750	4980	1760	4810	4570	4950	4310	2510	IC50 [11]: 3670 nM; IC50 ([12]; Homo sapiens, NCI-N87, 72 h): 1970 nM; IC50 [13]: 4840 nM; IC50 [14]: 5820 nM; IC50 [15]: 2550 nM; IC50 [16]: 4840 nM; IC50 [17]: 3750 nM
C[C@@H]1CN(c2cc(-c3cnc(N)cc3C(F)(F)F)nc(N3C[C@@H]4OCCO[C@@H]4C3)n2)C[C@H](C)O1	5750	–	–	–	–	–	–	–	–	–
Oc1cccc(-c2nc(N3CCOCC3)c3oc4ncccc4c3n2)c1 [PI-103]	7.4	–	–	–	–	–	–	–	–	–
C[C@@H]1CN(c2cc(-c3cnc(N)cc3C(F)(F)F)nc(N3CCOCC3)n2)C[C@H](C)O1	224	–	–	–	–	–	–	–	–	–
C[C@@H]1CN(c2nc(N3C[C@@H](C)O[C@@H](C)C3)c3ccc(-c4cnc(N)cc4C(F)(F)F)cc3n2)C[C@H](C)O1	> 10000	–	–	–	–	–	–	–	–	–
Nc1cc(C(F)(F)F)c(-c2cc(N3C[C@@H]4OCCO[C@@H]4C3)nc(N3CCOCC3)n2)cn1	896	> 10000	–	–	> 10000	–	–	–	–	–
Nc1cc(C(F)(F)F)c(-c2nc(N3CCOCC3)nc(N3C[C@H]4OCCO[C@@H]4C3)n2)cn1 (racemic)	32	–	4030	3050	–	9570	8150	–	1210	IC50 [11]: 6230 nM; IC50 ([12]; nci-n87): 770 nM; IC50 [13]: 5660 nM; IC50 [14]: 5900 nM; IC50 [15]: > 10000 nM; IC50 ([2]; k562): > 10000 nM; IC50 ([5]; du-145): 3300 nM; IC50 [16]: 10000 nM; IC50 ([8]; hela): > 10000 nM; IC50 [17]: 4460 nM
C[C@@H]1CN(c2nc(-c3cnc(N)cc3C(F)(F)F)nc(N3C[C@@H](C)O[C@@H](C)C3)n2)C[C@H](C)O1	> 10000	–	–	–	–	–	–	–	–	–
Nc1cc(C(F)(F)F)c(-c2cc(N3C[C@H]4OCCO[C@@H]4C3)nc(N3CCOCC3)n2)cn1 (racemic)	375	3190	5560	2860	7110	4330	7290	5330	3240	IC50 [11]: 5970 nM; IC50 ([12]; Homo sapiens, NCI-N87, 72 h): 6210 nM; IC50 [13]: 6290 nM; IC50 [14]: 6430 nM; IC50 [15]: 3030 nM; IC50 [16]: 5640 nM; IC50 [17]: 4780 nM
